Measurements collected from several papers.
Compare with care: the assays were run in different laboratories.
Target: Serine/threonine-protein kinase Nek2 (NEK2, Homo sapiens, UniProt P51955)

| SMILES | effect on | mode | technique | concentration | measurement | value |
| --- | --- | --- | --- | --- | --- | --- |
| Cc1ccc(NC(=O)c2ccc(CN3CCN(C)CC3)cc2)cc1Nc1nc(-c2cccnc2)cs1 | cell-free assay | – | – | 0.5 µM | remaining signal | 96.7% |
| N#CC1(c2ccccn2)CCN(Cc2cc(C(=O)N3CCCC3)c(=O)n3ccccc23)CC1 | cell-free assay | – | competition with immobilised ligand | 1 µM | remaining binding | 95% |
| FC(F)(F)Oc1cccc(-c2cnc3ccc(-c4ccncc4)nn23)c1 | enzyme activity | inhibitor | radiometric | 1 µM | activity vs control | 91% |
| COc1cc(/C=C/C(=O)CC(=O)/C=C/c2ccc(O)c(OC)c2)ccc1O | enzyme activity | inhibitor | – | 1 µM | activity vs control | 99% |
| COc1cc(Nc2cnc(C#N)c(O[C@H](C)CN(C)C)n2)ncc1-c1cnn(C)c1 | enzyme activity | inhibitor | radiometric | 1 µM | remaining activity | 58% |
| CNCc1ccc(-c2cc(-c3nc(-c4ccc(S(=O)(=O)C(C)C)cc4)cnc3N)on2)cc1 | enzyme activity | inhibitor | – | 0.4 µM | inhibition | 0% |
| Cc1ccc(C(=O)Nc2ccc(CN3CCN(C)CC3)c(C(F)(F)F)c2)cc1C#Cc1cnc2cccnn12 | enzyme activity | inhibitor | – | 23.5 nM | remaining activity | 92% |
| O=C1Nc2ccc(Cl)cc2C1=Cc1cc(Cl)c(O)c(Cl)c1 | cell-free assay | – | – | 0.5 µM | remaining signal | 86% |
| Nc1nc(Nc2ccccc2)sc1C(=O)c1c(F)cccc1F | enzyme activity | inhibitor | – | 10 µM | remaining activity | 92% |
| Cc1ccc(NC(=O)c2ccc(C)c(C(F)(F)F)c2)cc1C#Cc1nn(C2CCC(O)CC2)c2ncnc(N)c12 (stereo not drawn) | cell-free assay | – | – | 10 µM | remaining signal | 117% |
| CCN(CC)CCNC(=O)c1c(C)[nH]c(/C=C2\C(=O)Nc3ccc(F)cc32)c1C | enzyme activity | inhibitor | – | 0.3 µM | inhibition | 9% |
| CC(C)(C)c1nc2c(s1)c1nc(N)ncc1c1ccc(NS(=O)(=O)c3c(F)cccc3F)c(F)c12 | enzyme activity | inhibitor | radiometric | 1 µM | remaining activity | 103% |
| CCC(=N\O)/C(C)=C/c1ccc(F)cc1 | cell-free assay | – | competition with immobilised ligand | 1 µM | remaining binding | 100% |
| FC(F)c1nc2ccccc2n1-c1nc(N2CCOCC2)nc(N2CCOCC2)n1 | enzyme activity | inhibitor | – | 10 µM | remaining activity | 106% |
| Cc1cc(NC(=O)c2cccc3cc(-c4cccc5[nH]nc(N)c45)ccc23)ccc1F | enzyme activity | inhibitor | – | 0.1 µM | activity vs control | 99% |
| COc1cc2ncnc(Nc3ccc(Oc4ccccc4)cc3C)c2cc1OC | enzyme activity | inhibitor | – | 1 µM | inhibition | 1% |
| Cn1c(=O)n(-c2ccc(C(C)(C)C#N)cc2)c2c3cc(-c4cnc5ccccc5c4)ccc3ncc21 | enzyme activity | inhibitor | – | 10 µM | remaining activity | 145% |
| CN(c1ccnc(CNc2nc(Nc3ccc4c(c3)CC(=O)N4)ncc2C(F)(F)F)n1)S(C)(=O)=O | cell-free assay | – | competition with immobilised ligand | 1 µM | remaining binding | 83% |
| Cc1ccc(Nc2nccc(N(C)c3ccc4c(C)n(C)nc4c3)n2)cc1S(N)(=O)=O | enzyme activity | inhibitor | – | 0.3 µM | inhibition | 2% |
| CC1(C)NC(=O)c2[nH]c3c(Cl)c(Cl)ccc3c2C1C#N (stereo not drawn) | thermal stability | – | DSF | 10 µM | ΔTm | -0.8 °C |

| SMILES | effect on | mode | technique | concentration | measurement | value |
| --- | --- | --- | --- | --- | --- | --- |
| CN(C)CC#Cc1ccc(OCCCc2sc(N3CCc4cccc(C(=O)Nc5nc6ccccc6s5)c4C3)nc2C(=O)O)c(F)c1 | cell-free assay | – | competition with immobilised ligand | 1 µM | remaining binding | 92% |
| CNC(=O)c1cc(Oc2ccc(NC(=O)Nc3ccc(Cl)c(C(F)(F)F)c3)cc2)ccn1 | enzyme activity | inhibitor | – | 10 µM | inhibition | -16% |
| CCCS(=O)(=O)Nc1ccc(F)c(C(=O)c2c[nH]c3ncc(-c4ccc(Cl)cc4)cc23)c1F | enzyme activity | inhibitor | – | 1 µM | inhibition | < 20% |
| Cn1c2c(Cl)c(Cl)ccc2c2cc(N)[nH]c(=O)c21 | thermal stability | – | DSF | 10 µM | ΔTm | 1.8 °C |
| COc1ccc2c(c1)O[C@H](c1ccc(OC)c(OC)c1)C[C@@H]2NC(=O)C1(c2ccc3c(c2)OC(F)(F)O3)CC1 | cell-free assay | – | competition with immobilised ligand | 1 µM | remaining binding | 100% |
| O=C1NC(=O)c2cc(Nc3ccc(F)cc3)c(Nc3ccc(F)cc3)cc21 | cell-free assay | – | – | 0.5 µM | remaining signal | 96.3% |
| CN1CC(Oc2cnc(C#N)cc2-c2ccn3nc(NC(=O)C4CC4)cc3c2)C1 | enzyme activity | inhibitor | – | 1 µM | inhibition | 5% |
| Cn1c2c(Cl)c(Cl)ccc2c2cn[nH]c(=O)c21 | thermal stability | – | DSF | 10 µM | ΔTm | -0.6 °C |
| O=C(NS(=O)(=O)c1ccc(NCC2CCOCC2)c([N+](=O)[O-])c1)c1ccc(N2CCN(Cc3ccc(C(F)(F)F)cc3-c3ccc(Cl)cc3)CC2)cc1Oc1cnc2[nH]ccc2c1 | cell-free assay | – | competition with immobilised ligand | 1 µM | remaining binding | 100% |
| Cc1sc(C(=O)NC2COC2)cc1-n1cc(NC(=O)Nc2c(F)cccc2Cl)cn1 | enzyme activity | inhibitor | – | 10 µM | remaining activity | 88% |
| Nc1nc(NC2CCCCC2)sc1C(=O)c1ccccc1 | enzyme activity | inhibitor | – | 10 µM | remaining activity | 93% |
| CN(c1ncccc1CNc1nc(Nc2ccc3c(c2)CC(=O)N3)ncc1C(F)(F)F)S(C)(=O)=O | enzyme activity | inhibitor | – | 1 µM | inhibition | 4.1% |
| CN(C)C1CCN(CC#Cc2nn(C3CCCC3)c3nc(NCc4ccccc4)ncc23)C1 (stereo not drawn) | enzyme activity | inhibitor | FRET | 1 µM | inhibition | 4% |
| CNC(=O)c1ccc(Nc2ncc(C(F)(F)F)c(NCc3nccnc3N(C)S(C)(=O)=O)n2)cc1 | cell-free assay | – | competition with immobilised ligand | 0.1 µM | remaining binding | 75% |
| Cn1c2c(c3ccccc31)C(C#N)C(C)(C)NC2=O (stereo not drawn) | thermal stability | – | DSF | 10 µM | ΔTm | -0.1 °C |
| CNc1cccc2cc(C(=O)Nc3ccc(C(=O)O)cc3)c(=O)[nH]c12 | enzyme activity | inhibitor | – | 10 µM | inhibition | 3.2% |
| CSc1nc(C)c(-c2ccnc(Nc3ccc(N4CCOCC4)cc3)c2)[nH]1 | enzyme activity | inhibitor | – | 10 µM | inhibition | 20% |
| CS(=O)(=O)NCC[C@H](NC(=O)c1cncc2c1cnn2-c1ccc(F)cc1)c1ccnc(S(C)(=O)=O)c1 | cell-free assay | – | competition with immobilised ligand | 1 µM | remaining binding | 97% |
| CCN1CCC2(CC1)NC(=O)c1c(c3ccc(Cl)c(Cl)c3n1C)C2C#N (racemic) | thermal stability | – | DSF | 10 µM | ΔTm | 0 °C |
